Laboratory results: ChEMBL document CHEMBL1152870, “Design and synthesis of novel dihydroquinoline-3-carboxylic acids as HIV-1 integrase inhibitors” (Bioorg Med Chem, 2009)

Columns and labels:
HCT-116 [1] = experiment: Cytotoxicity against p53 deficient human HCT116 cells after 72 hrs by MTT assay; type: functional; settings: HCT-116, 72 h
How it was run: (§1)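 HCT116 p53+/+ or p53−/− cells grown as monolayers in RPMI 1640 with 10% FBS and 2 mmol/L L-glutamine at 37 °C, 5% CO2, and used in exponential growth. Cells were seeded, allowed to attach, then exposed continuously to drug for 72 h. DMSO stocks were diluted in medium. MTT (0.5 mg/mL final) was added for 4 h at 37 °C and read at 570 nm. Triplicates; IC50 from log concentration versus % cells killed.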

[2] = target: T1, Human immunodeficiency virus type 1 integrase (Human immunodeficiency virus 1, UniProt Q7ZJM1); experiment: Inhibition of HIV1 integrase 3' processing activity by PAGE
T1 sequence (Q7ZJM1 whole entry): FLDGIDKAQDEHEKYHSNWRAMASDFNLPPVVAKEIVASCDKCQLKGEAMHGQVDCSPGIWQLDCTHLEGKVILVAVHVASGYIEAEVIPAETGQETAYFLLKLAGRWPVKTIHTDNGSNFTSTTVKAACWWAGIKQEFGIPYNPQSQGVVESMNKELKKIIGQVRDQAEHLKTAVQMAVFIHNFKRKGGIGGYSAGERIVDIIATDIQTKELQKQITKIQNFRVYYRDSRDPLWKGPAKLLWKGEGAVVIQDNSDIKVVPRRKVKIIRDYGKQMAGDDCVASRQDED

HCT-116 [3] = experiment: Cytotoxicity against human HCT116 cells expressing p53 after 72 hrs by MTT assay; type: functional; settings: HCT-116, 72 h; how it was run: as §1
[4] = target: T1, Human immunodeficiency virus type 1 integrase; experiment: Inhibition of HIV1 integrase strand transfer activity by PAGE

CCOC(=O)c1c(O)c2cc(OC)ccc2n(C)c1=O
CC50 (HCT-116 [1]): > 10 µM | IC50 [2]: > 1000 µM | CC50 (HCT-116 [3]): > 10 µM | IC50 [4]: > 1000 µM

Cn1c(=O)c(C(=O)O)c(O)c2cc(Cc3ccccc3)ccc21
CC50 (HCT-116 [1]): > 10 µM | IC50 [2]: 45 µM | CC50 (HCT-116 [3]): > 10 µM | IC50 [4]: 6 µM

CCCCCn1c(=O)c(C(=O)Nc2cc([N+](=O)[O-])ccc2O)c(O)c2ccccc21
CC50 (HCT-116 [1]): > 10 µM | IC50 [2]: 9 µM | CC50 (HCT-116 [3]): > 10 µM | IC50 [4]: 9 µM

COc1ccc2c(c1)c(O)c(C(=O)O)c(=O)n2C
CC50 (HCT-116 [1]): > 10 µM | IC50 [2]: 580 µM | CC50 (HCT-116 [3]): > 10 µM | IC50 [4]: 320 µM

Cn1c(=O)c(C(=O)O)c(O)c2cc(Cc3ccc(F)cc3)ccc21
CC50 (HCT-116 [1]): > 10 µM | IC50 [2]: 23 µM | CC50 (HCT-116 [3]): > 10 µM | IC50 [4]: 0.9 µM

Cn1c(=O)c(C(=O)O)c(O)c2cc(Oc3ccccc3)ccc21
CC50 (HCT-116 [1]): > 10 µM | IC50 [2]: 34 µM | CC50 (HCT-116 [3]): > 10 µM | IC50 [4]: 14 µM

CCOC(=O)c1c(O)c2cc(Cc3ccc(F)cc3)ccc2n(C)c1=O
CC50 (HCT-116 [1]): > 10 µM | IC50 [2]: 800 µM | CC50 (HCT-116 [3]): > 10 µM | IC50 [4]: 220 µM

O=C(O)C(=O)CC(=O)c1cccn1Cc1ccc(F)cc1
CC50 (HCT-116 [1]): > 10 µM | CC50 (HCT-116 [3]): > 10 µM

CCCCCn1c(=O)c(C(=O)O)c(O)c2cc(Cc3ccc(F)cc3)ccc21
CC50 (HCT-116 [1]): > 10 µM | IC50 [2]: 92 µM | CC50 (HCT-116 [3]): > 10 µM | IC50 [4]: 5 µM

CCOC(=O)c1c(O)c2cc(Cc3ccccc3)ccc2n(C)c1=O
CC50 (HCT-116 [1]): > 10 µM | IC50 [2]: 275 µM | CC50 (HCT-116 [3]): > 10 µM | IC50 [4]: 110 µM
